From ChEMBL document CHEMBL4823260, “From High-Throughput Screening to Target Validation: Benzo[d]isothiazoles as Potent and Selective Agonists of Human Transient Receptor Potential Cation Channel Subfamily M Member 5 Possessing In Vivo Gastrointestinal Prokinetic Activity in Rodents” (J Med Chem, 2021)
Values belong to the compound of their own block, whether it stands above or below them.

How the values were obtained:
[1] = AUClast in CD-1 mouse at 1 mg/kg, iv measured up to 24 hrs; format: ADME, organism-based; parameters: route intravenous, dose 1 mg/kg, time <=24; conditions: in vivo
[2] = Half life in CD-1 mouse at 1 mg/kg, iv measured up to 24 hrs; format: ADME, organism-based; conditions: in vivo
[3] = Clast in CD-1 mouse at 1 mg/kg, iv measured up to 24 hrs; format: ADME, organism-based; conditions: in vivo, read-out: Clast
[4] = test system: Mus musculus; test: Gastroprokinetic activity in CD-1 mouse assessed as stimulation of gastrointestinal motility by measuring fecal number at 10 mg/kg, po measured after 6 hrs (reference value: 20.1 +/-1.4); format: functional
[5] = Drug concentration in C57BL6 mouse colon at 100 mg/kg, po administered as single dose measured after 24 hrs by LC-MS/MS analysis; format: ADME, organism-based; conditions: read-out: Ct
Method in brief: (§1)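 Single oral dose of 1, 3 or 100 mg/kg in mouse. Plasma (ng/mL) and colon and ileum (ng/g) exposure sampled at 6, 24 and 48 h, and at 72 h for the top dose; mean values reported.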

[6] = test system: Mus musculus; test: Gastroprokinetic activity in CD-1 mouse assessed as stimulation of gastrointestinal motility by measuring total fecal weight at 1 mg/kg, po measured after 6 hrs (reference value: 0.43 +/-0.05 g); format: functional
[7] = Drug concentration in C57BL6 mouse ileum at 100 mg/kg, po administered as single dose measured after 48 to 72 hrs by LC-MS/MS analysis; format: ADME, organism-based; conditions: in vivo, time 48-72 hrs; method in brief: as §1
[8] = test system: Mus musculus; test: Gastroprokinetic activity in CD-1 mouse assessed as stimulation of gastrointestinal motility by measuring total fecal weight at 1 mg/kg, po measured after 2 hrs (reference value: 0.13 +/-0.02 g); format: functional
[9] = test system: Mus musculus; test: Gastroprokinetic activity in CD-1 mouse assessed as stimulation of gastrointestinal motility by measuring total fecal weight at 10 mg/kg, po measured after 6 hrs (reference value: 0.43 +/-0.05 g)
[10] = test system: Mus musculus; test: Gastroprokinetic activity in CD-1 mouse assessed as stimulation of gastrointestinal motility by measuring total fecal weight at 1 mg/kg, po measured after 1 hrs (reference value: 0.08 +/-0.02 g); format: functional
[11] = Drug concentration in C57BL6 mouse plasma at 1 mg/kg, po administered as single dose measured after 6 to 48 hrs by LC-MS/MS analysis; format: ADME, organism-based; conditions: in vivo, time 6-48 hrs; method in brief: as §1
[12] = test system: Mus musculus; test: Gastroprokinetic activity in CD-1 mouse assessed as stimulation of gastrointestinal motility by measuring total fecal weight at 100 mg/kg, po measured after 6 hrs (reference value: 0.43 +/-0.05 g)
[13] = Drug concentration in C57BL6 mouse plasma at 100 mg/kg, po administered as single dose measured after 24 to 72 hrs by LC-MS/MS analysis; format: ADME, organism-based; conditions: in vivo, time 24-72 hrs; method in brief: as §1
[14] = test system: Mus musculus; test: Gastroprokinetic activity in CD-1 mouse assessed as stimulation of gastrointestinal motility by measuring total fecal weight at 100 mg/kg, po measured after 1 hrs (reference value: 0.08 +/-0.02 g); format: functional
[15] = test system: Mus musculus; test: Gastroprokinetic activity in CD-1 mouse assessed as stimulation of gastrointestinal motility by measuring fecal number at 1 mg/kg, po measured after 2 hrs (reference value: 5.3 +/-0.7); format: functional
[16] = Drug concentration in C57BL6 mouse ileum at 100 mg/kg, po administered as single dose measured after 24 hrs by LC-MS/MS analysis; format: ADME, organism-based; conditions: read-out: Ct; method in brief: as §1
[17] = Effect on locomotor activity in CD-1 mouse at 1 to 100 mg/kg, po measured up to 6 hrs; format: organism-based; conditions: in vivo, dose 1-100 mg/kg
[18] = Drug concentration in C57BL6 mouse colon at 3 mg/kg, po administered as single dose measured after 6 hrs by LC-MS/MS analysis; format: ADME, organism-based; conditions: read-out: Ct; method in brief: as §1
[19] = Drug concentration in C57BL6 mouse colon at 1 mg/kg, po administered as single dose measured after 24 to 48 hrs by LC-MS/MS analysis; format: ADME, organism-based; conditions: in vivo, time 24-48 hrs; method in brief: as §1
[20] = Drug concentration in C57BL6 mouse ileum at 100 mg/kg, po administered as single dose measured after 6 hrs by LC-MS/MS analysis; format: ADME, organism-based; conditions: read-out: Ct; method in brief: as §1
[21] = Drug concentration in C57BL6 mouse colon at 100 mg/kg, po administered as single dose measured after 6 hrs by LC-MS/MS analysis; format: ADME, organism-based; conditions: read-out: Ct; method in brief: as §1
[22] = test system: Mus musculus; test: Gastroprokinetic activity in CD-1 mouse assessed as stimulation of gastrointestinal motility by measuring fecal number at 1 mg/kg, po measured after 3 hrs (reference value: 9.1 +/-1.1); format: functional
[23] = Drug concentration in C57BL6 mouse colon at 3 mg/kg, po administered as single dose measured after 24 to 48 hrs by LC-MS/MS analysis; format: ADME, organism-based; conditions: in vivo, time 24-48 hrs; method in brief: as §1
[24] = test system: Mus musculus; test: Gastroprokinetic activity in CD-1 mouse assessed as stimulation of gastrointestinal motility by measuring fecal number at 10 mg/kg, po measured after 1 hrs (reference value: 3 +/-0.8); format: functional
[25] = Drug concentration in C57BL6 mouse plasma at 100 mg/kg, po administered as single dose measured after 6 hrs by LC-MS/MS analysis; format: ADME, organism-based; method in brief: as §1
[26] = Drug concentration in C57BL6 mouse ileum at 3 mg/kg, po administered as single dose measured after 6 to 48 hrs by LC-MS/MS analysis; format: ADME, organism-based; conditions: in vivo, time 6-48 hrs; method in brief: as §1
[27] = test system: Mus musculus; test: Gastroprokinetic activity in CD-1 mouse assessed as stimulation of gastrointestinal motility by measuring fecal number at 10 mg/kg, po measured after 3 hrs (reference value: 9.1 +/-1.1); format: functional
[28] = test system: Mus musculus; test: Gastroprokinetic activity in CD-1 mouse assessed as stimulation of gastrointestinal motility by measuring total fecal weight at 10 mg/kg, po measured after 3 hrs (reference value: 0.21 +/-0.03 g)
[29] = test system: Mus musculus; test: Gastroprokinetic activity in CD-1 mouse assessed as stimulation of gastrointestinal motility by measuring fecal number at 10 mg/kg, po measured after 2 hrs (reference value: 5.3 +/-0.7); format: functional
[30] = test system: Mus musculus; test: Gastroprokinetic activity in CD-1 mouse assessed as stimulation of gastrointestinal motility by measuring fecal number at 1 mg/kg, po measured after 1 hrs (reference value: 3 +/-0.8); format: functional
[31] = Drug concentration in C57BL6 mouse colon at 100 mg/kg, po administered as single dose measured after 48 hrs by LC-MS/MS analysis; format: ADME, organism-based; conditions: read-out: Ct; method in brief: as §1
[32] = test system: Mus musculus; test: Gastroprokinetic activity in CD-1 mouse assessed as stimulation of gastrointestinal motility by measuring total fecal weight at 100 mg/kg, po measured after 3 hrs (reference value: 0.21 +/-0.03 g); format: functional
[33] = test system: Mus musculus; test: Gastroprokinetic activity in CD-1 mouse assessed as stimulation of gastrointestinal motility by measuring fecal number at 1 mg/kg, po measured after 6 hrs (reference value: 20.1 +/-1.4); format: functional

- AUClast [1]: 541 ng·h/mL
- half-life [2]: 48.6 min
- concentration at 24 h [3]: 2.99 ng/mL
Compound: Clc1cnc(CNc2ccc3cnsc3c2)s1

- concentration at 24 h [5]: 164 ng/g
- Ct [7]: < 20 ng/mL
- Cp [11]: < 20 ng/mL
- Cp [13]: < 20 ng/mL
- concentration at 24 h [16]: 202 ng/g
- concentration at 6 h [18]: 143 ng/g
- Ct [19]: < 20 ng/mL
- concentration at 6 h [20]: 7380 ng/g
- concentration at 6 h [21]: 2620 ng/g
- Ct [23]: < 20 ng/mL
- concentration at 6 h [25]: 22.6 ng/mL
- Ct [26]: < 20 ng/mL
- concentration at 48 h [31]: 58 ng/g
Compound: Clc1cnc(CNc2cc3sncc3cc2Cl)s1
- Activity [4]: 18.5
- Activity [6]: 0.45 g
- Activity [8]: 0.15 g
- Activity [9]: 0.39 g
- Activity [10]: 0.09 g
- Activity [12]: 0.49 g
- Activity [14]: 0.12 g
- Activity [15]: 7.5
- Activity [17]: Non-Toxic
- Activity [22]: 11.8
- Activity [24]: 3.4
- Activity [27]: 10.3
- Activity [28]: 0.23 g
- Activity [29]: 7.3
- Activity [30]: 4.3
- Activity [32]: 0.41 g
- Activity [33]: 24.3
